This is an account of results in article PMC3995353 (Biopolymers, 2014).

This data set has as its system Chinese Hamster Ovary (CHO) cells. The experiment in a line: Cytotoxicity, MTT assay in CHO cells. In kind it is cell-based. The settings on record: 5 μM, 48 hours. The essentials:
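CHO cells seeded in 96-well plates, test compound added at concentrations up to 20 μM, then 48 h at 37°C, 5% CO2, humidified (cells adhere during incubation). MTT (50 μg/well) added for 6 h. Formazan dissolved in acidified isopropanol (90% isopropanol:10% Triton X-100:0.4% HCl), OD read at 550 nm as relative viability. Mean ± standard error, ≥3 experiments.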
(Tetrazolium dyes change colour on reduction, which living cells bring about.)

Take Melittin: the “cell viability (positive control)” value is given as “complete loss of cell viability”.
